According to ChEMBL document CHEMBL4251658, “Cytotoxic and Noncytotoxic Metabolites from Teratosphaeria sp. FL2137, a Fungus Associated with Pinus clausa” (J Nat Prod, 2018):

Assays:
Assay type in all cases: functional, cell-based
NCI-H460 = assay: Cytotoxicity against human NCI-H460 cells by resazurin dye based Alamar blue assay
Outline: (§1)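 Resazurin-based colorimetric (Alamar Blue) read-out of in vitro cytotoxicity in human cancer lines: NCI-H460 non-small-cell lung, SF-268 CNS glioma, MCF-7 breast, PC-3M metastatic prostate adenocarcinoma, MDA-MB-231 breast adenocarcinoma. Doxorubicin served as positive control and DMSO as negative control. Run in triplicate. Compounds tested up to 5.0 μM; IC50 values derived.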

SF-268 = assay: Cytotoxicity against human SF268 cells by resazurin dye based Alamar blue assay; outline: as §1
MCF7 = assay: Cytotoxicity against human MCF7 cells by resazurin dye based Alamar blue assay; outline: as §1
PC-3M = assay: Cytotoxicity against human PC3M cells by resazurin dye based Alamar blue assay; outline: as §1
MDA-MB-231 = assay: Cytotoxicity against human MDA-MB-231 cells by resazurin dye based Alamar blue assay; outline: as §1

Q: Which results are given for COc1cc(O)c2c(c1)C(=O)C(C)=CC2=O?
A: IC50 (NCI-H460): > 5 µM; IC50 (SF-268): > 5 µM; IC50 (MCF7): 3.1 µM; IC50 (PC-3M): 4.9 µM; IC50 (MDA-MB-231): 1.2 µM

Q: With COc1cc(O)c2c(c1)C(=O)c1cocc1C2=O [MONOSPORASCONE] as the compound, how does the IC50 (NCI-H460) read?
A: The IC50 was greater than 5 µM.

Q: What about the IC50 (SF-268) of the same compound?
A: Its IC50 is greater than 5 µM.

Q: What about the IC50 (MCF7) of the same compound?
A: The IC50 was greater than 5 µM.

Q: What about the IC50 (PC-3M) of the same compound?
A: Its IC50 is greater than 5 µM.

Q: And the IC50 (MDA-MB-231)?
A: Its IC50 is 3.8 µM.

Q: How did the IC50 (NCI-H460) turn out when COc1cccc2c1C(=O)c1c(O)c3c(c(O)c1C2=O)C[C@@](O)(C(=O)CO)C[C@@H]3O[C@H]1C[C@H](N)[C@H](O)[C@H](C)O1 [DOXORUBICIN] was run?
A: Its IC50 is 0.4 µM.

Q: What about the IC50 (PC-3M) of the same compound?
A: The IC50 was 0.2 µM.

Q: And the IC50 (MDA-MB-231)?
A: Its IC50 is 0.6 µM.
